This is an account of results in ChEMBL document CHEMBL4602630, “Synthesis and cytotoxicity evaluation of glycosidic derivatives of lawsone against breast cancer cell lines” (Bioorg Med Chem Lett, 2020).

By IC50 is commonly meant the midpoint of a concentration-inhibition curve.

One series concerns MDA-MB-231. The series is described as follows: Cytotoxicity against triple-negative human MDA-MB-231 cells assessed as redution in cell viability incubated for 72 hrs by SRB assay. In kind it is functional, cell-based. The following applies: MDA-MB-231, 72 h. The method, boiled down:
(§1)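 Breast tumour lines from ATCC, each in its own medium with 10% FBS: SKBR-3 (HER2+) in McCoy's 5A; MCF-7 (ER+) in MEM plus 0.01 mg/mL human recombinant insulin; MDA-MB-231 (triple-negative) in DMEM. Cells were kept at 37°C, 5% CO2, humidified. Compounds were tested on 1x10^4 cells/well by sulforhodamine B assay. IC50 came from a nonlinear fit of log concentration vs normalized response (variable slope).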

The test system of another series is MCF7. The series is described as follows: Cytotoxicity against ER-positive human MCF7 cells assessed as redution in cell viability incubated for 72 hrs by SRB assay. The following applies: MCF7, 72 h. In kind it is functional, cell-based. An outline of the steps: as §1
In general terms: In SRB staining, fixed cells bind dye roughly in proportion to their protein.

In a further series the test system is SK-BR-3. The series is described as follows: Cytotoxicity against HER2-positive human SKBR3 cells assessed as redution in cell viability incubated for 72 hrs by SRB assay. In kind it is functional, cell-based. The following applies: SK-BR-3, 72 h.
Series [1] in a line: Selectivity index, ratio of IC50 for human HGF cells to IC50 for SKBR3 cells. It counts as toxicity. The following applies: HGF cells versus SKBR3 cells, read-out: Ratio IC50.
A short description of series [2]: Cytotoxicity against human HGF cells assessed as redution in cell viability incubated for 72 hrs by SRB assay. It counts as cell-based. An outline of the steps: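 Non-tumour human HGF cells were obtained under UFSC ethics approval 021/2009 and kept at 37°C, 5% CO2, humidified, with 10% FBS. Compounds were tested on 1x10^4 cells/well by sulforhodamine B assay. IC50 came from a nonlinear variable-slope fit of log concentration vs normalized response.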

The nature of series [3]: Selectivity index, ratio of IC50 for human HGF cells to IC50 for MCF7 cells. It counts as toxicity. Particulars: HGF cells versus MCF7 cells, read-out: Ratio IC50.
Series [4] in a line: Selectivity index, ratio of IC50 for human HGF cells to IC50 for MDA-MB-231 cells. In kind it is toxicity. Particulars: HGF cells versus MDA-MB-231 cells, read-out: Ratio IC50.

As to `CC(=O)OC[C@H]1O[C@@H](n2cc(COC3=CC(=O)c4ccccc4C3=O)nn2)[C@H](OC(C)=O)[C@@H](OC(C)=O)[C@@H]1OC(C)=O`, the half-inhibitory concentration (IC50) turned out to be 14 µM in the series with MDA-MB-231, 3.33 µM in the series with MCF7, 0.78 µM with SK-BR-3 and 17.7 µM in series [2]. The selectivity ratio in series [1] was determined as 22.

Turning to `CC(=O)OC[C@H]1O[C@@H](OC2=CC(=O)c3ccccc3C2=O)[C@H](OC(C)=O)[C@@H](OC(C)=O)[C@H]1OC(C)=O`, the IC50 with MDA-MB-231 was 13.3 µM; in the series on MCF7 it was 13.6 µM; in the series with SK-BR-3, 8.86 µM; in series [2] it was 34.6 µM.

With `CC(=O)OC[C@H]1O[C@H](OC2=CC(=O)c3ccccc3C2=O)[C@H](OC(C)=O)[C@@H](OC(C)=O)[C@@H]1OC(C)=O`, the IC50 in the series with MDA-MB-231 is 8.29 µM; with MCF7, 3.52 µM; in the series on SK-BR-3 it was 2.11 µM; in series [2] it was 20.2 µM.

With `CC(=O)N[C@H]1[C@@H](OC2=CC(=O)c3ccccc3C2=O)O[C@H](COC(C)=O)[C@@H](OC(C)=O)[C@@H]1OC(C)=O`, the half-inhibitory concentration (IC50) in the series with MDA-MB-231 stood at 19.8 µM; with MCF7 it was 6.59 µM; with SK-BR-3, 3.41 µM; in series [2], 40.2 µM.

Turning to `CC(=O)OC[C@H]1O[C@H](OC2=CC(=O)c3ccccc3C2=O)[C@H](OC(C)=O)[C@@H](OC(C)=O)[C@H]1OC(C)=O`, the IC50 is 9.18 µM with MDA-MB-231, 4.58 µM in the series with MCF7, 2.51 µM in the series on SK-BR-3 and 35.7 µM in series [2]. In addition, the selectivity ratio in series [3] was determined as 8; in series [4], 4.

For the molecule `O=C1C=C(OCc2cn([C@@H]3O[C@H](CO)[C@H](O)[C@H](O)[C@H]3O)nn2)C(=O)c2ccccc21`, the IC50 (in the series with MDA-MB-231; in the series with MCF7; in the series on SK-BR-3; in series [2]) was over 50 µM in each case.

Take `CC(=O)OC[C@H]1O[C@@H](n2cc(COC3=CC(=O)c4ccccc4C3=O)nn2)[C@H](OC(C)=O)[C@@H](OC(C)=O)[C@H]1OC(C)=O`: the IC50 in the series on MDA-MB-231 amounted to 16.7 µM; in the series on MCF7, 4.22 µM; in the series with SK-BR-3 it was 1.27 µM; in series [2], 27.6 µM. Further, in series [1], the selectivity ratio amounted to 22.

Turning to `CC(=O)N[C@@H]1[C@@H](O)[C@H](O)[C@@H](CO)O[C@H]1n1cc(COC2=CC(=O)c3ccccc3C2=O)nn1`, the IC50 (in the series on MDA-MB-231; with MCF7; in the series on SK-BR-3; in series [2]) was over 50 µM each time.

As to `CC(=O)O[C@H]1[C@H](OC(C)=O)[C@H](OC2=CC(=O)c3ccccc3C2=O)O[C@@H](C)[C@H]1OC(C)=O`, the IC50 in the series on MDA-MB-231 was 18.2 µM; in the series with MCF7, 11 µM; in the series on SK-BR-3, 9.52 µM; in series [2], 19.8 µM.

On to `CC(=O)O[C@@H]1[C@H](OC(C)=O)[C@H](C)O[C@H](n2cc(COC3=CC(=O)c4ccccc4C3=O)nn2)[C@H]1OC(C)=O`, for which the IC50 in the series on MDA-MB-231 amounted to 23.4 µM; with MCF7, 9.74 µM; with SK-BR-3 it was 3.32 µM; in series [2] it was 38.1 µM.

For the molecule `CC(=O)N[C@H]1[C@H](OC2=CC(=O)c3ccccc3C2=O)O[C@H](COC(C)=O)[C@@H](OC(C)=O)[C@@H]1OC(C)=O`, the IC50 in the series on MDA-MB-231 is 27.6 µM; in the series with MCF7, 16.3 µM; with SK-BR-3, 8.3 µM; in series [2], over 50 µM.

Turning to `O=C1C=C(OCc2cn([C@@H]3O[C@H](CO)[C@@H](O)[C@H](O)[C@H]3O)nn2)C(=O)c2ccccc21`, the IC50 with MDA-MB-231 is over 50 µM; in the series with MCF7 it was 38.9 µM; in the series on SK-BR-3, 34.7 µM; in series [2], over 50 µM.

Regarding `CC(=O)O[C@H]1[C@H](OC(C)=O)[C@@H](OC2=CC(=O)c3ccccc3C2=O)O[C@@H](C)[C@H]1OC(C)=O`, the 50% inhibitory concentration (IC50) in the series with MDA-MB-231 was 8.65 µM; in the series on MCF7, 5.02 µM; in the series with SK-BR-3, 2.41 µM; in series [2], over 50 µM.

Regarding `C[C@@H]1O[C@H](n2cc(COC3=CC(=O)c4ccccc4C3=O)nn2)[C@@H](O)[C@H](O)[C@@H]1O`, the IC50 (in the series on MDA-MB-231; in the series on MCF7; in the series on SK-BR-3; in series [2]) was over 50 µM each time.

Consider `CC(=O)OC[C@H]1O[C@@H](OC2=CC(=O)c3ccccc3C2=O)[C@H](OC(C)=O)[C@@H](OC(C)=O)[C@@H]1OC(C)=O`, for which the IC50 in the series on MDA-MB-231 was found to be 12.6 µM; in the series on MCF7, 4.76 µM; in the series on SK-BR-3 it was 2.96 µM; in series [2], 19.1 µM.

Regarding `CC(=O)N[C@@H]1[C@@H](OC(C)=O)[C@H](OC(C)=O)[C@@H](COC(C)=O)O[C@H]1n1cc(COC2=CC(=O)c3ccccc3C2=O)nn1`, the half-inhibitory concentration (IC50) is over 50 µM in the series on MDA-MB-231, 28.9 µM in the series with MCF7, 17 µM with SK-BR-3 and over 50 µM in series [2].

For `COc1cccc2c1C(=O)c1c(O)c3c(c(O)c1C2=O)C[C@@](O)(C(=O)CO)C[C@@H]3O[C@H]1C[C@H](N)[C@H](O)[C@H](C)O1` [DOXORUBICIN], the 50% inhibitory concentration (IC50) is 0.38 µM with MCF7 and over 50 µM in series [2].

On to `O=C1C=C(O)C(=O)c2ccccc21` [LAWSONE], for which the IC50 (in the series on MDA-MB-231; with MCF7; in the series on SK-BR-3; in series [2]) was over 50 µM throughout.
